The source made the active and inactive calls.

Experiment [1] deals with T1, Neuronal acetylcholine receptor; alpha4/beta2 (Rattus norvegicus, UniProt P09483+P12390). The experiment in a line: Displacement of [3H]cytisine from alpha-4-beta-2 nAChR in rat cerebral cortex. Format: tissue-based. A digest of the protocol: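 Rat cerebral cortex membranes labelled with [³H]-cytisine, which marks α4β2* receptors. Compounds were tested for displacement up to 10 µM, with amines used as oxalate salts. Ki values were determined.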

For another experiment, the system named is Mus musculus. The experiment in a line: Analgesic activity in mouse at 5 mg/kg, ip by hot plate test […]. Format: functional, organism-based. Set-up: dose 5 mg/kg. A digest of the protocol: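 Mice were placed on a stainless steel surface held at 52.5 ± 0.1 °C, and dosing was i.p. at 5 mg/kg. Paw-licking latency (s) was timed by stopwatch before and 15, 30, 45 and 60 min after dosing. Mice with pretest scores below 12 or above 18 s were excluded, and the cutoff was 45 s. Ten mice per group; mean ± SEM.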
(Hot-plate and tail-flick tests time the reaction to a heat stimulus.)

Experiment [2] addresses Neuronal acetylcholine receptor subunit alpha-7 (Rattus norvegicus, UniProt Q05941). The experiment in a line: Displacement of [3H]alpha-bungarotoxin from alpha-7 nAChR in rat cerebral cortex. Format: tissue-based.
For experiment [3], the target named is T1, Neuronal acetylcholine receptor; alpha4/beta2. The experiment in a line: Displacement of [3H]epibatidine from alpha-4-beta-2 nAChR in rat cerebral cortex. Format: tissue-based. A digest of the protocol:
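Rat cerebral cortex was used in competition binding against [³H]-epibatidine, with amines tested as oxalate salts. Ki values were derived, and subtype selectivity was taken from comparison with Ki values obtained on the same tissue.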
On the technique in general: Displacement assays read how much labelled ligand stays bound in the presence of the test substance.

Neuronal acetylcholine receptor subunit alpha-7, sequence (Q05941 whole entry): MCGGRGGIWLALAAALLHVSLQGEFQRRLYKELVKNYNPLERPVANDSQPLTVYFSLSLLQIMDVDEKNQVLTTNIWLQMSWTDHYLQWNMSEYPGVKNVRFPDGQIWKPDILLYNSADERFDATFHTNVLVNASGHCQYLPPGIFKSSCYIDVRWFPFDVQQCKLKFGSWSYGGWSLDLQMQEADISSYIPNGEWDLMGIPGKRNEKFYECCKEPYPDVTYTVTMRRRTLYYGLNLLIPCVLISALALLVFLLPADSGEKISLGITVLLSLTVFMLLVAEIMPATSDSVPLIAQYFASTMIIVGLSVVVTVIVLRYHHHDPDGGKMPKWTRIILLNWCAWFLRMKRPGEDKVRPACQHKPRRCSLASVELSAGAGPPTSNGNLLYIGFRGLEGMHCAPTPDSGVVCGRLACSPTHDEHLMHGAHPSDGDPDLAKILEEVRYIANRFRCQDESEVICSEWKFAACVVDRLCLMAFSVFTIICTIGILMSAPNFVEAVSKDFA
T1 sequence (P09483 whole entry): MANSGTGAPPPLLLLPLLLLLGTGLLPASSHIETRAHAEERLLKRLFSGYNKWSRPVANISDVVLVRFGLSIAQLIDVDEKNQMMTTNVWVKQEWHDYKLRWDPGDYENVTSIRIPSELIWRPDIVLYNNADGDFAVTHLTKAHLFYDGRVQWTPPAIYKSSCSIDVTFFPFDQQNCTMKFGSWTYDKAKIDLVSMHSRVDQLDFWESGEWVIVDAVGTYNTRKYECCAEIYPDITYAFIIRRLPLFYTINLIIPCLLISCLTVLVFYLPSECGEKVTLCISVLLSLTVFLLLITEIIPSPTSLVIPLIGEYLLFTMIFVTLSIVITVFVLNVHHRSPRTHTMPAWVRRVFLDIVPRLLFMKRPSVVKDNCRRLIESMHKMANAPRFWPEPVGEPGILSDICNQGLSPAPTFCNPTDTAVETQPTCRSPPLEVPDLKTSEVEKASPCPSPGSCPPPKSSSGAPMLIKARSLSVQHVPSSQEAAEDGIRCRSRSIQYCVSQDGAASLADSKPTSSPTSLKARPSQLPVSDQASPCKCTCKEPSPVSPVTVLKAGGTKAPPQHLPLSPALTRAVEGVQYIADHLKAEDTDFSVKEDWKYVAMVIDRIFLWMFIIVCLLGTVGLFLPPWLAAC
T1 sequence (P12390 whole entry): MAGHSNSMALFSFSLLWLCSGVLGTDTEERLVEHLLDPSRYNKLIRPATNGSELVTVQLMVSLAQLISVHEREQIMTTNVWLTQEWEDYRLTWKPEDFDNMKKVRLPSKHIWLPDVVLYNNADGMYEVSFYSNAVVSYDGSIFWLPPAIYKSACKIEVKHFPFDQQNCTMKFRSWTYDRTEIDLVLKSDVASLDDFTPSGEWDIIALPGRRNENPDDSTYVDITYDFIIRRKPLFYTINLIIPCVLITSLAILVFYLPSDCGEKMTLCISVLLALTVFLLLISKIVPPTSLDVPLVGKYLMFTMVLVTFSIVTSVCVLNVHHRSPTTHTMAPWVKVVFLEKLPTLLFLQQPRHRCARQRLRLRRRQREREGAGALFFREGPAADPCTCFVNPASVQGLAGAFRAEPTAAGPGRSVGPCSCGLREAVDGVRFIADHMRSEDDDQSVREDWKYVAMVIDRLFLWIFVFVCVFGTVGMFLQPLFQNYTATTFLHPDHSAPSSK

What is called Ki is the dissociation constant of the complex between target and ligand, obtained from inhibition or displacement. Lower therefore signals higher affinity. `C[N+]1(C)CCCC1c1ccc2ncccc2c1` (racemic) returned a Ki in experiment [1] of 45 nM. The Activity result in the experiment on Mus musculus was “Dose-dependent effect”.

Turning to `CN1CCC[C@@H]1c1ccc2ncccc2c1`, the Ki in experiment [1] stood at 1950 nM; in experiment [2] it was 8100 nM; in experiment [3], 2100 nM.

As for `CN1CCC[C@H]1c1ccc2ncccc2c1`, the Ki in experiment [1] was 90 nM; in experiment [2], 42000 nM; in experiment [3], 124 nM.

For `C[N+]1(C)CCC[C@H]1c1ccc2ncccc2c1`, the Ki in experiment [1] is 16 nM; in experiment [2] it was 1570 nM; in experiment [3], 42 nM. Further, the result with Mus musculus was Active.

In experiment [1], `CN1CCCC1c1ccc2ncccc2c1` (racemic) gave a Ki of 132 nM. In addition, the Activity result in the experiment on Mus musculus is “Dose-dependent effect”.

With `C[N+]1(C)CCC[C@@H]1c1ccc2ncccc2c1`, the Ki in experiment [1] was found to be 220 nM; in experiment [2] it was 90 nM; in experiment [3], 1400 nM.

Take `C[N+](C)(C)CCC#Cc1ccc2ncccc2c1`: the Ki stood at 142 nM in experiment [2] and 6800 nM in experiment [3].

These data come from ChEMBL document CHEMBL1148810, “Design, synthesis, and preliminary pharmacological evaluation of new quinoline derivatives as nicotinic ligands” (J Med Chem, 2007).
